Assay [1] deals with L1210. Briefly: Antitumor activity against L1210 lymphoid leukemia and treated mean survival time per control mean survival time was determined at 500 mg/kg. Type of assay: functional, Mus musculus. The essentials:
(§1)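 Mice bearing L1210 lymphoid leukaemia, tested by NCI contractors. Compound given as a single injection 1 day after tumour cell inoculation. T/C% = (treated/control) × 100.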

The test system of assay [2] is L1210. The experiment in a line: Antitumor activity against L1210 lymphoid leukemia and treated mean survival time per control mean survival time was determined at 300 mg/kg. Type of assay: functional, Mus musculus. The essentials:
as §1

Another assay concerns Mus musculus. The experiment in a line: Antitumor activity against CD8F1 mammary tumor and treated mean survival time per control mean survival time was determined at 300 mg/kg. The class given is functional. The essentials:
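Mice bearing CD8F1 mammary tumour, tested by NCI contractors. Compound given as a single injection starting 20 days after tumour cell inoculation. T/C% = (treated/control) × 100.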

For a further assay, the system named is P388. Briefly: Antitumor activity against P388 Lymphocytic leukemia and treated mean survival time per control mean survival time was determined at 200 mg/kg. The class given is functional, Mus musculus. The essentials:
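Mice bearing P388 lymphocytic leukaemia, tested by NCI contractors. Compound given as five consecutive injections beginning 1 day after tumour cell inoculation. T/C% = (treated/control) × 100.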

Assay [3] can be described thus: Antitumor activity against Lewis lung carcinomia and treated mean survival time per control mean survival time was determined at 400 mg/kg. Type of assay: functional, Mus musculus. Summed up: (§2)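 Mice bearing Lewis lung carcinoma, tested by NCI contractors. Compound given as nine consecutive injections beginning 1 day after tumour cell inoculation. T/C% = (treated/control) × 100.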

A short description of assay [4]: Antitumor activity against Lewis lung carcinomia and treated mean survival time per control mean survival time was determined at 50 mg/kg. The class given is functional, Mus musculus. The essentials:
as §2

SMILES strings stand for the structures. Where “and” joins values, the source holds several entries; their conditions need not be identical. Equal values may be shown once.

As for `CC/C(=C(/CC)c1ccc(OP(=O)(Cl)N(CCCl)CCCl)cc1)c1ccc(OP(=O)(Cl)N(CCCl)CCCl)cc1` (centres undefined), the T/C in the assay with L1210 [1] is 100%. `CC/C(=C(/CC)c1ccc(OP(N)(=O)N(CCCl)CCCl)cc1)c1ccc(OP(N)(=O)N(CCCl)CCCl)cc1` (centres undefined): the T/C with L1210 [2] is 113%; in the assay with Mus musculus, 39%; with P388 (200 mg/kg), 100% and 104%. The compound `NP(=O)(Oc1cccc2c(OP(N)(=O)N(CCCl)CCCl)cccc12)N(CCCl)CCCl` (centres undefined) came in with a T/C with L1210 [1] of 95%. With `NP(=O)(Oc1c2occc2cc2ccc(=O)oc12)N(CCCl)CCCl` (centres undefined), in the assay on P388, the T/C is on record as 114%.

As for `CC(C)N1C[C@@H](COc2cccc3ccccc23)O[P@@]1(=O)N(CCCl)CCCl` (racemic), the T/C in the assay on L1210 [1] (500 mg/kg) is 130% and 110% and 90%. For the compound `CC(C)N1C[C@H](COc2cccc3ccccc23)O[P@@]1(=O)N(CCCl)CCCl` (racemic), the T/C was 90% in assay [3] and 95% in assay [4].

Values taken from ChEMBL document CHEMBL1122593, “Phosphorus-nitrogen compounds. 24. Phosphoramide mustard carrier derivatives” (1984).
